What was measured:
[1] = species on record: Mus musculus; assay: Compounds were evaluated for the effect on electroconvulsive-shock-induced disruption (ECS) of the memory of passive avoidance response (antiamnesic activity) in mice and expressed as latency.; format: functional
Outline: (§1)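 Male ddY mice (20–25 g) are dosed i.p. at 200 mg/kg as a suspension in pH 7.4 isotonic phosphate buffer with 1% CMC-Na (0.1 mL/10 g), 60 min before training. A two-compartment step-through box is used: lighted compartment, darkened compartment with grid floor, 30 V foot shock. Memory is disrupted by electroconvulsive shock. Mean ± SEM; Student's t test versus the ECS group.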

[2] = species on record: Rattus norvegicus; assay: Degradation rate constant in biological media of rat liver homogenates.; format: ADME, organism-based
Outline: (§2)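 Tissues come from male ddY mice (20–30 g) and male Wistar rats (200–250 g). Liver and brain are homogenized at 0–5 °C to 40% in pH 7.4 isotonic phosphate buffer and spun at 2500g for 15 min; the supernatant is used. Plasma is also used. A 0.1 M acetonitrile stock gives 1 mM final. Incubation at 37 ± 0.2 °C; apparent rate constant in h⁻¹.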

[3] = species on record: Mus musculus; assay: Degradation rate constant in biological media of mouse brain homogenates.; format: ADME, organism-based; outline: as §2
[4] = Solubility in pH 5.0 phosphate buffer (0.1 M) at 37 degrees Centigrade; Miscible; format: physicochemical
[5] = species on record: Mus musculus; assay: Latency to the protection against lethality by picrotoxin was measured and evaluated as a percent of the control in mice.; format: functional; design: concentration or dose not given beside the values
Outline: (§3)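 Male ddY mice (20–30 g) were given compound i.p. at 200 mg/kg as a suspension in pH 7.4 isotonic phosphate buffer with 1% CMC-Na, 15 min before s.c. picrotoxin 5 mg/kg. Dosing volume was 0.1 mL/10 g, and controls received vehicle. Latency to generalized clonic seizure and survival time were each expressed as % of control.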

[6] = species on record: Mus musculus; assay: Compounds were evaluated for the effect on electroconvulsive-shock-induced disruption (ECS) of the memory of passive avoidance response (antiamnesic activity) in mice and expressed as learning time.; format: functional; outline: as §1
[7] = system: Mus musculus; assay: Sleeping time in mice after administration in mice induced by sodium pentobarbital; format: functional
Outline: (§4)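 Male ddY mice (20–30 g) are dosed i.p. at 50 mg/kg as a suspension in pH 7.4 isotonic phosphate buffer with 1% CMC-Na (0.1 mL/10 g), 30 min before i.p. sodium pentobarbital (45 mg/kg). Loss of righting reflex and sleeping time are recorded per mouse. Mean ± SEM; Student's t test versus control.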

[8] = system: Mus musculus; assay: Onset for sleeping time after administration in mice induced by sodium pentobarbital; format: functional; outline: as §4
[9] = Degradation rate constant in the buffer solution(pH 7.4) was studied as a measure of the stability of the compound.; format: physicochemical
Outline: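 A 0.1 M acetonitrile stock is added to preheated pH 7.4 phosphate buffer (0.1 M total, ionic strength 0.3 with NaCl) to 1 mM at 37 ± 0.2 °C. Aliquots are sampled over time. Pseudo-first-order fit gives the apparent rate constant in h⁻¹.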

[10] = species on record: Mus musculus; assay: Latency to the onset of generalized clonic epileptic seizures by picrotoxin was measured and evaluated as a percent of the control in mice.; format: functional; design: concentration or dose not given beside the values; outline: as §3
[11] = species on record: Mus musculus; assay: Degradation rate constant in biological media of mouse liver homogenates.; format: ADME, organism-based; outline: as §2
[12] = species on record: Rattus norvegicus; assay: Degradation rate constant in biological media of rat brain homogenates.; format: ADME, organism-based; outline: as §2
[13] = species on record: Mus musculus; assay: Survival ratio was calculated for determination of dose dependency.; format: functional
Outline: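 In male ddY mice (20–30 g), compound was given i.p. at varied doses as a suspension in pH 7.4 isotonic phosphate buffer with 1% CMC-Na, 15 min before s.c. picrotoxin 5 mg/kg. Dosing volume was 0.1 mL/10 g. Over 2 h of observation, the fraction of mice surviving was recorded at each dose to define dose dependency.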

[14] = Apparent partition coefficient between 1-octanol and pH 5.0 phosphate buffer (0.1 M) at 37 degrees Centigrade.; format: physicochemical; details: 1-octanol/phosphate buffer, read-out: LogD5.0
Outline: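 Final drug concentration 2 mM. The value is reported as the log of the apparent partition coefficient.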

[15] = species on record: Rattus norvegicus; assay: Degradation rate constant in biological media of rat plasma homogenates.; format: ADME, organism-based; outline: as §2
[16] = species on record: Mus musculus; assay: Compounds were evaluated for the effect on electroconvulsive-shock-induced disruption (ECS) of the memory of passive avoidance response (anti-amnesic activity) in mice and expressed as latency.; format: functional; outline: as §1

| Structure (SMILES) | Latency [1] | Degradation rate constant [2] | Degradation rate constant [3] | Saq [4] | Survival time [5] | Learning time [6] | Sleeping time [7] | Onset for sleep [8] | Degradation rate constant [9] | Latency to clonic seizure onset (% of control) [10] | Degradation rate constant [11] | Degradation rate constant [12] | Survival ratio [13] | logD [14] | Degradation rate constant [15] | Latency [16] | Onset for sleep, min [8] |
| --- | --- | --- | --- | --- | --- | --- | --- | --- | --- | --- | --- | --- | --- | --- | --- | --- | --- |
| CC(=O)N1CCCC1=O | 101.7 s | 0.097 h⁻¹ | 0.01 h⁻¹ | Miscible | 144% | 15.3 s | 38.2 min | 6.9 min | 0.015 h⁻¹ | 97% | 0.221 h⁻¹ | 0.014 h⁻¹ | 0 | -0.05 | 0.028 h⁻¹ | – | – |
| CCCCCCC(=O)N1CCCC1=O | – | 14.6 h⁻¹ | 0.086 h⁻¹ | – | 116% | 20.4 s | 61.8 min | 7.9 min | 0.012 h⁻¹ | 124% | 11.9 h⁻¹ | 0.075 h⁻¹ | 0 | 3.04 | 0.056 h⁻¹ | 240.6 s | – |
| CCCCC(=O)N1CCCC1=O | – | – | – | – | 107% | – | – | – | – | 78% | – | – | 0 | – | – | – | – |
| CCCC(=O)N1CCCC1=O | – | 3.11 h⁻¹ | 0.016 h⁻¹ | – | 142% | – | 92 min | 7.2 min | 0.006 h⁻¹ | 92% | 1.35 h⁻¹ | 0.016 h⁻¹ | 0 | 1.18 | 0.054 h⁻¹ | – | – |
| CCCCCCCCCC(=O)N1CCCC1=O | – | 2.87 h⁻¹ | 0.326 h⁻¹ | – | 364% | – | – | – | 0.008 h⁻¹ | 302% | 2.53 h⁻¹ | 0.381 h⁻¹ | 50 | 4.33 | 0.025 h⁻¹ | – | – |
| CCC(=O)N1CCCC1=O | – | – | – | – | 112% | – | – | – | – | 104% | – | – | 0 | – | – | – | – |
| O=C(O)CCC(=O)N1CCCC1=O | – | – | – | – | 93% | – | – | – | – | 113% | – | – | 0 | – | – | – | – |
| O=C1CCCN1C(=O)c1ccccc1 | – | – | – | – | 93% | – | – | – | – | 114% | – | – | 0 | – | – | – | – |
| CCCCCCCCCCCC(=O)NCCCC(=O)O | – | – | – | – | 388% | – | – | – | – | 493% | – | – | 60 | – | – | – | – |
| CC(C)(C)C(=O)N1CCCC1=O | – | – | – | – | 120% | – | – | – | – | 101% | – | – | 0 | – | – | – | – |
| O=C1CCCN1C(=O)Cc1ccccc1 | – | – | – | – | 281% | – | – | – | – | 106% | – | – | 33 | – | – | – | – |
| CCCCCCCCCCCC(=O)N1CCCC1=O | 278.8 s | 1.23 h⁻¹ | 0.155 h⁻¹ | – | 494% | 19.4 s | 47.4 min | 9.6 min | 0.007 h⁻¹ | 129% | 0.789 h⁻¹ | 0.233 h⁻¹ | 80 | 5.05 | 0.016 h⁻¹ | – | – |
| O=C1CCCN1 [2-PYRROLIDONE] | – | 0.03 h⁻¹ | 0.002 h⁻¹ | Miscible | 102% | – | 24.8 min | 10.2 min | < 0.0001 h⁻¹ | 107% | 0.034 h⁻¹ | 0.016 h⁻¹ | 0 | – | 0.018 h⁻¹ | – | – |
| CCC1(C)CC(=O)NC1=O (stereo unspecified) [ETHOSUXIMIDE] | – | – | – | – | 577% | – | – | – | – | 792% | – | – | 100 | – | – | – | – |
| NCCCC(=O)O [GAMMA-AMINOBUTYRIC ACID] | – | – | – | – | 112% | – | 25.7 min | 10.1 min | – | 115% | – | – | – | -3.33 | – | – | – |
| CCCC(CCC)C(=O)O [VALPROIC ACID] | – | – | – | – | 472% | – | 36.4 min | – | – | 171% | – | – | 63 | – | – | – | 10 |
